Data taken from PMC3818134 (Clinical cancer research : an official journal of the …, 2013).

Tests used:
[1] = system: stable p110α KD and control (CONSH) cell lines (RH30, RMS-1, RD, RMS-YM); assay: MTS growth inhibition in paired CONSH and stable p110α KD lines; type: cell-based, human; details: MTS growth inhibition curves, 72hr exposure
Method in brief: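 Lines were transduced with lentiviral PIK3CA or control shRNA at MOI 10 with polybrene (4μg/ml). Puromycin selection (2.5μg/ml) ran from day 2, and stable lines were derived over about 4 weeks. Cells were grown in DMEM with 10% FBS at 37°C, 5% CO2. MTS growth inhibition curves were run after 72hr continuous exposure to the test compound, diluted from 10mM stock.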

RD cells = assay: GI50; type: cell-based, human; details: RD cells with NRAS mutation
Method in brief: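 RD cells in DMEM with 10% FBS at 37°C, 5% CO2. Compounds prepared as 10mM stocks, then diluted in medium. MTS read-out after 72hr continuous exposure; GI₅₀ = concentration giving 50% inhibition of proliferation. Isobologram: GI₅₀ of each single agent, plus GI₅₀ of one agent at several fixed sub-GI₅₀ concentrations of the other. These are plotted on the axes, with a diagonal line as theoretical additivity.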

pERK1/2 in RD cells = assay: Western immunoblot biomarker time course in RD cells; type: cell-based, human; details: 0.5× and 1.0× GI50 concentrations, 48hr time course
Method in brief: (§1)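 RD cells (DMEM, 10% FBS, 37°C) were treated with single agents or the combination at 0.5× and 1.0× GI₅₀ concentrations and sampled at time points up to 48h. Lysates (10μg) were run on Bis-Tris/Tris-Acetate gels and transferred to PVDF. Primary antibody 1:1,000 overnight at 4°C; HRP secondary 1:10,000 for 2h at room temperature; ECL Plus detection. PhosphorImager quantitation; treated/control levels expressed as % of time 0.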

pSer473AKT in RD cells = assay: Western immunoblot biomarker time course in RD cells; type: cell-based, human; details: 0.5× and 1.0× GI50 concentrations, 48hr time course
Method in brief: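 RD cells (DMEM, 10% FBS, 37°C, 5% CO2) treated with test compounds singly or combined; protein extracted at time points over 48 hr. Lysates BCA-quantified, 10 μg on Bis-Tris or Tris-Acetate gels, PVDF transfer, primary 1:1,000 overnight 4°C, HRP secondary 1:10,000 2 h RT, ECL Plus, phosphorimager quantitation. Control and treated loaded side by side; treated/control phospho-levels given as % of time 0.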

[2] = Plasma and tumor pharmacokinetics; type: in vivo, mice; details: for plasma level 16hrs following treatment: 10mg/kg p.o., mice bearing RD xenografts; for plasma concentrations when administered alone: AZD8055 compared with NVP-BEZ235
Method in brief: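 Female 6-8 week athymic nude (Ncr) mice carried subcutaneous RD xenografts (5 × 10⁶ cells, 25% matrigel). Oral dosing at 0.1mL/10g: MEK inhibitor 10mg/kg in 10% DMSO water; TORC1/2 inhibitor 10 or 20mg/kg in acidified water; PI3K/mTOR inhibitor 25mg/kg in 10% NMP/90% PEG300. Given alone or combined. Plasma and tumors were sampled at various times (n=3), or 3hrs after the final daily dose (19-22 days). Analysed by LC-MS/MS with MRM.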

MEK1/2 = details: read-out: IC50 concentration for MEK1/2; cited from earlier work
pS6 in RD cells = assay: Western immunoblot biomarker time course in RD cells; type: cell-based, human; details: 0.5× and 1.0× GI50 concentrations, 48hr time course
Method in brief: as §1

[3] = system: pERK in RD xenograft tumors; assay: Tumor PD biomarker, MSD immunoassay; type: in vivo, mice; details: RD xenografts, end of therapeutic study
Method in brief: (§2)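 Female 6-8-week athymic nude (Ncr) mice bore subcutaneous flank RD xenografts (5 × 10⁶ cells in 25% matrigel). Once tumors reached ≈5 mm (n=6/group), mice received daily oral dosing for 19-22 days, alone or combined, with vehicle controls: MEK inhibitor 10mg/kg (10% DMSO water), TORC1/2 inhibitor 10 or 20mg/kg (acidified water), PI3K/mTOR inhibitor 25mg/kg (10% NMP/90% PEG300). Tumors were excised and snap-frozen at termination. MSD electrochemiluminescence gave phospho/total ratios in 10μg lysate.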

[4] = system: pAKT (Ser473) in RD xenograft tumors; assay: Tumor PD biomarker, MSD immunoassay; type: in vivo, mice; details: RD xenografts, end of therapeutic study
Method in brief: as §2

[5] = system: pS6 in RD xenograft tumors; assay: Tumor PD biomarker, MSD immunoassay; type: in vivo, mice; details: RD xenografts, end of therapeutic study
Method in brief: as §2

p110α = assay: PI3K isoform inhibition profile, p110α versus other isoforms; type: biochemical; details: Suppl Fig S4A
mTor = details: cited from earlier work
PI3K/mTORC1/2 = details: cited from earlier work
p110β = assay: PI3K isoform inhibition profile, p110β versus p110α; type: biochemical; details: Suppl Fig S4A
[6] = 10mg/kg p.o. each, versus alone

Structure (SMILES) | sensitivity of stable p110α KD lines compared with CONSH counterparts [1] | single-agent sensitivity of RD cells (RD cells) | pERK levels (pERK1/2 in RD cells) | plasma level 16hrs following treatment [2] | change of tumor AKT phosphorylation [4] | change of tumor S6 phosphorylation [5] | plasma concentration range in combination with AZD6244 versus alone ([2]; 3hrs following the final dose) | plasma concentrations when administered alone ([2]; 3hrs following the final dose) | other results
Cn1cnc2c(F)c(Nc3ccc(Br)cc3Cl)c(C(=O)NOCCO)cc21 [AZD6244] | only the RMS-1 KD line (lacking both p110α and p110δ) exhibited significantly enhanced sensitivity | relatively resistant | ablated pERK levels at all time points and both concentrations | close to, or below, the limit of detection | – | – | – | – | pSer473AKT levels (pSer473AKT in RD cells): increased p^Ser473AKT levels; elimination phase in combination with AZD8055 [2, 6]: extended; peak plasma concentrations in combination with AZD8055 [2, 6]: reduced; plasma AZD6244 concentrations in combination with NVP-BEZ235 ([2]; 3hrs following the final dose): reduced plasma concentrations of AZD6244 to a similar extent as AZD8055; IC50 (MEK1/2): 14 nM
COc1ccc(-c2ccc3c(N4CCOC[C@@H]4C)nc(N4CCOC[C@@H]4C)nc3n2)cc1CO [AZD8055] | more sensitive to mTOR inhibition than their CONSH counterparts | relatively resistant | increased pERK levels | close to, or below, the limit of detection | equally efficient in reducing AKT and S6 phosphorylation | equally efficient in reducing AKT and S6 phosphorylation | increased | in the same range | pS6 levels / inhibition of S6 phosphorylation (pS6 in RD cells): concentration dependent; change of tumor pERK levels [3]: increased pERK levels to a greater extent than NVP-BEZ235; plasma and tumor levels in combination with AZD6244 [2, 6]: higher
Nc1cc(C(F)(F)F)c(-c2cc(N3CCOCC3)nc(N3CCOCC3)n2)cn1 [BMK120] | No differences in sensitivity | – | – | – | – | – | – | – | selectivity for p110α versus the other isoforms (p110α): modestly selective for p110α versus the other isoforms
Cn1c(=O)n(-c2ccc(C(C)(C)C#N)cc2)c2c3cc(-c4cnc5ccccc5c4)ccc3ncc21 [NVP-BEZ235] | more sensitive to mTOR inhibition than their CONSH counterparts | – | – | – | equally efficient in reducing AKT and S6 phosphorylation | equally efficient in reducing AKT and S6 phosphorylation | increased | in the same range | concentrations at which it predominantly inhibits mTOR (mTor): less than 100 nM; concentrations at which it is a dual PI3K/mTORC1/2 inhibitor (PI3K/mTORC1/2): above 500 nM
Cc1cc(C(C)Nc2ccccc2)c2nc(N3CCOCC3)cc(=O)n2c1 (stereo not drawn) [TGX221] | only the RMS-1 stable KD cell line, with minimal p110α and δ expression, showed increased sensitivity | – | – | – | – | – | – | – | selectivity for p110β versus p110α (p110β): 78 fold
FC(F)c1nc2ccccc2n1-c1nc(N2CCOCC2)nc(N2CCOCC2)n1 [ZSTK474] | increased sensitivity | – | – | – | – | – | – | – | IC50 (mTor; read-out: IC50 against mTor): 377 nM
